# Measured values: ChEMBL document CHEMBL1154567, “New lanostanoids of Ganoderma tsugae” (2000)
# Numbered stars: 1 amine (or outer) side, 2 acyl side, 3 side chain; on linkers, the order of the positions; unused ones are H or OH. Bridge positions count the residues as written; N and C are the ends. Square brackets hold non-standard residues; d marks the D form. Peptide text beside a SMILES is read from it. I, II: the chains in the order shown. Actinocin(1to9) = Cc1c2oc3c(C)ccc(C(=O)[*:2])c3nc-2c(C(=O)[*:1])c(N)c1=O; NMeV = CN[C@H](C(=O)O)C(C)C; Sar = CNCC(=O)O
# Columns and labels:
# Type in all cases: functional
# HT-3 = test: Cytotoxicity against human HT3 cells after 6 days by MTT assay; details: HT-3, 144 h, read-out: ED50 (the source's name)
# Procedure, shortened: (§1)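 Human lines (hepatoma PLC/PRF/5, T24, cervical carcinoma HT-3 and SiHa) were kept in DMEM with 10% FBS, 2 mM L-glutamine and penicillin/streptomycin, plus 10 mM HEPES pH 7.3, at 37 °C in CO2. Cells at 1-3 × 10³/100 µL had 6 h to attach, then fresh medium with graded drug concentrations was added for 6 days. Survival was read by 4 h MTT (1 mg/mL in PBS, 10 µL) at 37 °C, with DMSO solubilization.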
# Ca-Ski = test: Cytotoxicity against human CaSKi cells after 6 days by MTT assay; details: 144 h, read-out: ED50 (the source's name)
# Procedure, shortened: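 CaSki (human cervical carcinoma) kept in DMEM with 10% FBS, 2 mM L-glutamine and penicillin/streptomycin. For the assay, 1-3 × 10³ cells/100 µL were seeded and left 6 h to attach. Medium was then replaced with fresh medium holding a range of drug concentrations, plus 10 mM HEPES pH 7.3, at 37 °C in CO₂. After 6 days, MTT (1 mg/mL in PBS) was added for 4 h. Formazan was dissolved in DMSO.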
# T-24 = test: Cytotoxicity against human T24 cells after 6 days by MTT assay; details: T-24, 144 h, read-out: ED50 (the source's name); procedure, shortened: as §1
# [1] = Cytotoxicity against human PLC/PRF/5 cells after 6 days by MTT assay; details: PLC-PRF-5, 144 h, read-out: ED50 (the source's name); procedure, shortened: as §1
# SiHa = test: Cytotoxicity against human SiHa cells after 6 days by MTT assay; details: 144 h, read-out: ED50 (the source's name); procedure, shortened: as §1
# [2] = Cytotoxicity against mouse 212 cells after 6 days by MTT assay; details: 144 h, read-out: ED50 (the source's name)
# Procedure, shortened: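 The 212 line is an inducible Ha-ras-transformed NIH/3T3 line. It was grown in alpha MEM with 10% calf serum and antibiotics, plus 10 mM HEPES pH 7.3, at 37 °C in CO2. Cells were seeded at 1-3 × 10³/100 µL and allowed 6 h to attach. Medium was then swapped for fresh medium carrying various drug concentrations for 6 days. MTT (10 µL of 1 mg/mL) was added for 4 h at 37 °C, and formazan was dissolved in DMSO.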
SMILES,EC50 (HT-3) [µg/mL],EC50 (Ca-Ski) [µg/mL],EC50 (T-24) [µg/mL],EC50 [1] [µg/mL],EC50 (SiHa) [µg/mL],EC50 [2] [µg/mL]
CC(C)=CCC[C@@H](C(=O)O)[C@H]1CC[C@@]2(C)C3=C(CC[C@]12C)[C@@]1(C)CCC(=O)C(C)(C)[C@@H]1CC3,6.9,7.2,8.2,12.1,5.1,
CC(=O)O[C@H]1CC[C@]2(C)C3=C(CC[C@H]2C1(C)C)[C@]1(C)CC[C@H]([C@@H](CCC=C(C)C)C(=O)O)[C@@]1(C)CC3 [ACETYL TRAMETENOLIC ACID],,3.9,5.8,9.2,,
"Cc1c2oc3c(C)ccc(C(=O)N[C@@H]4C(=O)N[C@H](C(C)C)C(=O)N5CCC[C@H]5C(=O)N(C)CC(=O)N(C)[C@@H](C(C)C)C(=O)O[C@@H]4C)c3nc-2c(C(=O)N[C@@H]2C(=O)N[C@H](C(C)C)C(=O)N3CCC[C@H]3C(=O)N(C)CC(=O)N(C)[C@@H](C(C)C)C(=O)O[C@@H]2C)c(N)c1=O [DACTINOMYCIN] (I: T[dV]P[Sar][NMeV] / II: T[dV]P[Sar][NMeV]; ester I:1-I:C, II:1-II:C; linker I:N-II:N via Actinocin(1to9))",,0.0019,0.0015,0.0014,,
CC(C)=CCC[C@@H](C(=O)O)[C@H]1CC[C@@]2(C)C3=C(CC[C@]12C)[C@@]1(C)CC[C@H](O)C(C)(C)[C@@H]1CC3 [TRAMETENOLIC ACID],3.5,6.2,4.4,,5.5,
CC(=O)O[C@@H]1CC[C@]2(C)C3=C(CC[C@H]2C1(C)C)[C@]1(C)CC[C@H]([C@@H](CCC=C(C)C)C(=O)O)[C@@]1(C)CC3 [TSUGARIC ACID A],,,3.1,6.8,,
C=C(C)C(C)CC[C@@H](C(=O)O)[C@H]1[C@H](O)C[C@@]2(C)C3=C(CC[C@]12C)[C@@]1(C)CC[C@H](OC(C)=O)C(C)(C)[C@@H]1CC3 (stereo not given in full) [TSUGARIC ACID B],,,,,,10.3
CC(=O)O[C@@H]1CC[C@]2(C)C3=C(CC[C@H]2C1(C)C)[C@]1(C)CC[C@H]([C@@H](CCC=C(C)C)C(=O)O[C@@H]2O[C@H](CO)[C@@H](O)[C@H](O)[C@H]2O)[C@@]1(C)CC3 [TSUGARIOSIDE A],6.8,,1.73,,8.4,
C=C(C)/C(C)=C\C[C@@H](C(=O)O[C@@H]1OC[C@@H](O)[C@H](O)[C@H]1O)[C@H]1CC[C@@]2(C)C3=C(CC[C@]12C)[C@@]1(C)CC[C@@H](OC(C)=O)C(C)(C)[C@@H]1CC3 [TSUGARIOSIDE C],7.2,,8.6,6.5,9.5,
